Activity calls are given as the source filed them.

The first experiment has as its system Paracentrotus lividus. Put plainly: Antiproliferative activity against Paracentrotus lividus embryo assessed as cleavage alteration after 10 to 15 mins fertilization 45 to 60 mins before first mitotic cycle completeion. Type of experiment: functional, organism-based.
Conditions: not given
The method in brief: (§1)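 Paracentrotus lividus embryos, gametes obtained by intracoelomic 0.5 M KCl injection. Fertilized eggs ([…] post-fertilization, 45–60 min before first mitosis) were exposed to 2-fold decreasing concentrations, at up to 3000 embryos/mL in filtered sea water at room temperature. Stocks were 5 mM in 95% EtOH or 5–10 mM in DMSO, diluted 10-fold with 95% EtOH. Read-out was scored at 2.5–6 h: threshold concentration for cleavage alteration or full mitotic arrest. Duplicate measurements.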
Regarding `c1cncc(CNc2csnc2-c2nnc(Nc3ccc4c(c3)OCCO4)o2)c1`, the EC50 – broadly, the midpoint of the concentration-response curve – came to 5 nM.
For the molecule `Nc1cc2c(cc1-c1nnc(Nc3ccc4c(c3)OCO4)o1)OCO2`, the EC50 stood at 50 nM.
Turning to `COc1ccc(/C=C\c2cc(OC)c3c(c2)OCO3)cc1O` [Combretastatin A-2], the EC50 was 2 nM.
On the same count and under the same terms, with `Nc1csnc1-c1nnc(Nc2ccc3c(c2)OCO3)o1` the figure was 500 nM; with `COc1ccc(-c2nnc(Nc3ccc4c(c3)OCCO4)o2)c(N)c1`, 25 nM; with `COC(=O)Nc1nc2cc(C(=O)c3cccs3)ccc2[nH]1` [NOCODAZOLE], 5 nM.
Take `COc1cc([C@@H]2c3cc4c(cc3[C@H](O)[C@H]3COC(=O)[C@H]23)OCO4)cc(OC)c1OC` [PODOFILOX]: the EC50 is 20 nM.
As for `COc1cc(N)c(-c2nnc(Nc3ccc4c(c3)OCO4)o2)c(OC)c1`, the EC50 turned out to be 50 nM.
Turning to `COc1ccc(/C=C\c2cc(OC)c(OC)c(OC)c2)cc1OP(=O)(O)O` [FOSBRETABULIN DISODIUM], the EC50 was 5 nM.
On the same count and under the same terms, with `Nc1csnc1-c1nnc(Nc2ccc(Cl)cc2)o1` the figure was 200 nM.
On the same count and under the same terms, as for `c1ccc(-c2nnc(Nc3ccc4c(c3)OCCO4)o2)c(NCc2ccncc2)c1`, the figure is 0.5 nM.
Same read-out and setting: with `c1cc(CNc2csnc2-c2nnc(Nc3ccc4c(c3)OCO4)o2)ccn1` the figure was 2 nM.
Consider `c1cncc(CNc2ccccc2-c2nnc(Nc3ccc4c(c3)OCO4)o2)c1`, for which the EC50 was found to be 1 nM.
The same measure, in the same setting: with `c1ccc(-c2nnc(Nc3ccc4c(c3)OCCO4)o2)c(NCc2ccns2)c1` the figure was 2000 nM.

The next experiment concerns Paracentrotus lividus. As to the kind of experiment: Antimitotic activity against Paracentrotus lividus embryo assessed as cleavage arrest after 10 to 15 mins fertilization 45 to 60 mins before first mitotic cycle completeion. The experiment is classed as functional, organism-based.
Conditions: not given
The method in brief:
as §1
Take `c1cncc(CNc2csnc2-c2nnc(Nc3ccc4c(c3)OCCO4)o2)c1`: the EC50 was 10 nM.
Same read-out and setting: as for `Nc1cc2c(cc1-c1nnc(Nc3ccc4c(c3)OCO4)o1)OCO2`, the figure is 500 nM.
Same read-out and setting: as for `COc1ccc(/C=C\c2cc(OC)c3c(c2)OCO3)cc1O` [Combretastatin A-2], the figure is 10 nM; as for `Nc1csnc1-c1nnc(Nc2ccc3c(c2)OCO3)o1`, 4000 nM.
On the same count and under the same terms, with `COc1ccc(-c2nnc(Nc3ccc4c(c3)OCCO4)o2)c(N)c1` the figure was 100 nM; with `COC(=O)Nc1nc2cc(C(=O)c3cccs3)ccc2[nH]1` [NOCODAZOLE], 10 nM.
For `COc1cc([C@@H]2c3cc4c(cc3[C@H](O)[C@H]3COC(=O)[C@H]23)OCO4)cc(OC)c1OC` [PODOFILOX], the EC50 worked out at 50 nM.
The same measure, in the same setting: with `COc1cc(N)c(-c2nnc(Nc3ccc4c(c3)OCO4)o2)c(OC)c1` the figure was 200 nM; with `COc1ccc(/C=C\c2cc(OC)c(OC)c(OC)c2)cc1OP(=O)(O)O` [FOSBRETABULIN DISODIUM], 10 nM; with `Nc1csnc1-c1nnc(Nc2ccc(Cl)cc2)o1`, 500 nM.
Still for that read-out and setting: as for `c1ccc(-c2nnc(Nc3ccc4c(c3)OCCO4)o2)c(NCc2ccncc2)c1`, the figure is 2 nM; as for `c1cc(CNc2csnc2-c2nnc(Nc3ccc4c(c3)OCO4)o2)ccn1`, 5 nM; as for `c1cncc(CNc2ccccc2-c2nnc(Nc3ccc4c(c3)OCO4)o2)c1`, 5 nM.
`c1ccc(-c2nnc(Nc3ccc4c(c3)OCCO4)o2)c(NCc2ccns2)c1`: the EC50 was 5000 nM.

The next experiment concerns Paracentrotus lividus. As to the kind of experiment: Cytotoxicity against Paracentrotus lividus embryo assessed as embryo spinning after 9 to 12 hrs fertilization and 0.5 to 20 hrs treatment. The experiment is classed as functional, organism-based.
Conditions: not given
Put shortly:
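Paracentrotus lividus free-swimming blastulae treated just after hatching (9–12 h post-fertilization). Behavior was monitored by light microscopy and embryo spinning scored as threshold concentration. Embryos were held in filtered sea water at room temperature with paddle agitation. Compound stocks were in 95% EtOH or DMSO diluted in EtOH; maximal tolerated final DMSO 0.05%, EtOH 1%.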
Turning to `c1cncc(CNc2csnc2-c2nnc(Nc3ccc4c(c3)OCCO4)o2)c1`, the EC50 is 100 nM.
Regarding `Nc1cc2c(cc1-c1nnc(Nc3ccc4c(c3)OCO4)o1)OCO2`, the EC50 amounted to 200 nM.
Same read-out and setting: with `COc1ccc(/C=C\c2cc(OC)c3c(c2)OCO3)cc1O` [Combretastatin A-2] the figure was 50 nM; with `Nc1csnc1-c1nnc(Nc2ccc3c(c2)OCO3)o1`, more than 5000 nM; with `COc1ccc(-c2nnc(Nc3ccc4c(c3)OCCO4)o2)c(N)c1`, 200 nM.
For `COC(=O)Nc1nc2cc(C(=O)c3cccs3)ccc2[nH]1` [NOCODAZOLE], the EC50 was found to be 100 nM.
The same measure, in the same setting: as for `COc1cc([C@@H]2c3cc4c(cc3[C@H](O)[C@H]3COC(=O)[C@H]23)OCO4)cc(OC)c1OC` [PODOFILOX], the figure is 500 nM; as for `COc1cc(N)c(-c2nnc(Nc3ccc4c(c3)OCO4)o2)c(OC)c1`, 1000 nM.
The same measure, in the same setting: with `COc1ccc(/C=C\c2cc(OC)c(OC)c(OC)c2)cc1OP(=O)(O)O` [FOSBRETABULIN DISODIUM] the figure was 1000 nM; with `Nc1csnc1-c1nnc(Nc2ccc(Cl)cc2)o1`, 500 nM; with `c1ccc(-c2nnc(Nc3ccc4c(c3)OCCO4)o2)c(NCc2ccncc2)c1`, 5 nM.
Still for that read-out and setting: with `c1cc(CNc2csnc2-c2nnc(Nc3ccc4c(c3)OCO4)o2)ccn1` the figure was 20 nM; with `c1cncc(CNc2ccccc2-c2nnc(Nc3ccc4c(c3)OCO4)o2)c1`, 5 nM; with `c1ccc(-c2nnc(Nc3ccc4c(c3)OCCO4)o2)c(NCc2ccns2)c1`, 5000 nM.

A further experiment relates to A549. As to the kind of experiment: Cytotoxicity against human A549 cells after 24 hrs by MTT assay. To be noted: A549, 24 h. The experiment is classed as functional, cell-based. Put shortly:
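A549 cells in DMEM/10% FBS at 3 × 10³ cells/well, treated 24 h (8 wells per concentration), with 0.4% DMSO as control. MTT (final 0.5 mg/mL) was added for the last 2 h and formazan dissolved in DMSO containing 10% SDS/0.6% acetic acid. OD read at 590 nm (690 nm reference). Three repeats; IC50 from sigmoidal fit.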
(Tetrazolium dyes change colour on reduction, which living cells bring about.)
With `Nc1csnc1-c1nnc(Nc2ccc3c(c2)OCO3)o1`, the IC50 (usually the midpoint of a concentration-inhibition curve) is more than 20000 nM.
On the same count and under the same terms, with `COC(=O)Nc1nc2cc(C(=O)c3cccs3)ccc2[nH]1` [NOCODAZOLE] the figure was 36.6 nM.
For the molecule `c1ccc(-c2nnc(Nc3ccc4c(c3)OCCO4)o2)c(NCc2ccncc2)c1`, half-maximal inhibition (IC50) was put at 15 nM. Against the preceding molecule, the IC50 is about 2.4-fold lower.

For another experiment, the system named is A549. As to the kind of experiment: Cell cycle arrest in human A549 cells assessed as accumulation at G2/M phase after 24 hrs using propidium iodide staining by flow cytometry. The experiment is classed as functional, cell-based. To be noted: Homo sapiens, A549, 24 h; read-out: EC50. The method in brief: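 A549 cells seeded at 5 × 10⁵ per 50 mm dish and treated 24 h, with 0.4% DMSO as negative control. Cells were trypsinized, fixed in 70% ethanol at −20 °C, then treated with RNase 1 mg/mL for 30 min at 37 °C and propidium iodide for 30 min at 37 °C. DNA content of 10000 cells measured by flow cytometry; EC50 for G2/M accumulation.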
(In general: In flow cytometry, cells or beads pass a laser one at a time.)
Take `Nc1csnc1-c1nnc(Nc2ccc3c(c2)OCO3)o1`: the concentration giving a half-maximal response (EC50) was more than 20000 nM.
Same read-out and setting: with `COC(=O)Nc1nc2cc(C(=O)c3cccs3)ccc2[nH]1` [NOCODAZOLE] the figure was 106 nM.
The same measure, in the same setting: with `c1ccc(-c2nnc(Nc3ccc4c(c3)OCCO4)o2)c(NCc2ccncc2)c1` the figure was 44.5 nM.

The same experiment, now with this note: a549.
Regarding `c1ccc(-c2nnc(Nc3ccc4c(c3)OCCO4)o2)c(NCc2ccncc2)c1`, the EC50 entry is “Dose-dependent effect”.

The test system of the next experiment is A549. As to the kind of experiment: Induction of microtubule disruption in human A549 cells at 5 uM after 8 hrs by indirect immunofluorescence microscopic analysis. The experiment is classed as functional, cell-based.
Conditions: not given
Put shortly:
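A549 cells on glass coverslips (2 × 10⁴ per coverslip) exposed 8 h at 37 °C, 5% CO₂, with 0.6% DMSO as negative control. Fixed cells were stained with mouse anti-α-tubulin (1:400) and Alexa Fluor 488 goat anti-mouse IgG (1:200). Microtubule network examined by fluorescence microscopy.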
Consider `c1ccc(-c2nnc(Nc3ccc4c(c3)OCCO4)o2)c(NCc2ccncc2)c1`, for which the outcome was Active.

A further experiment has as its system A549. As to the kind of experiment: Induction of microtubule disruption in human A549 cells at 20 uM after 8 hrs by indirect immunofluorescence microscopic analysis. Type of experiment: functional, cell-based.
Conditions: not given
Turning to `Nc1csnc1-c1nnc(Nc2ccc3c(c2)OCO3)o1`, the outcome was inactive.

The species named for a further experiment is Bos taurus. Put plainly: Inhibition of purified bovine brain tubulin polymerization at 10 uM after 1 hr by VEC-DIC microscopic analysis.
Conditions: not given
The method in brief: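 Bovine brain tubulin (1.2 mg/mL) in BRB80 (80 mM PIPES pH 6.8, 1 mM MgCl₂, 1 mM EGTA) was polymerized with 10% DMSO and 0.5 mM GTP. It was then incubated 1 h at 37 °C with compound, using 0.6% DMSO as negative control. Microtubule assembly was scored by VEC-DIC video microscopy.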
In the case of `c1ccc(-c2nnc(Nc3ccc4c(c3)OCCO4)o2)c(NCc2ccncc2)c1`, the outcome was Active.

System in another experiment: not listed separately
As to the kind of experiment: Inhibition of tubulin polymerization at 10 uM.
Conditions: not given
For `c1ccc(-c2nnc(Nc3ccc4c(c3)OCCO4)o2)c(NCc2ccncc2)c1`, the result was Active.

The values are drawn from ChEMBL document CHEMBL1157842, “Novel derivatives of 1,3,4-oxadiazoles are potent mitostatic agents featuring strong microtubule depolymerizing activity in the sea urchin embryo and cell culture assays” (Eur J Med Chem, 2010).
